mIAP activ: increases mouse intestinal alkaline phosphatase activity; muIAP, CDP-Star luminescence, 30 min; active compounds read high; 1 = vehicle-only enzyme signal, 0 = enzyme-free wells; activation factor at 10 µM; actives 0.24% (n = 330,000); AID 2805;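 active means activation factor of at least 2 at 20 µM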
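Assay system: mouse IAP enzyme / Compound: DMSO-dissolved test compounds / Timing: 30 min, room temperature / Measured by: luminescence from enzymatic CDP-Star hydrolysis / Control set: DMSO-only wells, enzyme-free buffer wells as negative control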
hIAP inh: blocks human intestinal alkaline phosphatase; P09923; purified IAP, CDP-Star luminescence, 30 min; inhibition, % at 10 µM; actives 0.12% (n = 330,000);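 active means inhibition reaching a set limit with compound at 10 µM in the primary screen, cut at about 35% in these data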;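 further: plate controls were DMSO wells with enzyme for no effect and no-enzyme buffer wells for full effect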
Target sequence (P09923 whole entry, looked up): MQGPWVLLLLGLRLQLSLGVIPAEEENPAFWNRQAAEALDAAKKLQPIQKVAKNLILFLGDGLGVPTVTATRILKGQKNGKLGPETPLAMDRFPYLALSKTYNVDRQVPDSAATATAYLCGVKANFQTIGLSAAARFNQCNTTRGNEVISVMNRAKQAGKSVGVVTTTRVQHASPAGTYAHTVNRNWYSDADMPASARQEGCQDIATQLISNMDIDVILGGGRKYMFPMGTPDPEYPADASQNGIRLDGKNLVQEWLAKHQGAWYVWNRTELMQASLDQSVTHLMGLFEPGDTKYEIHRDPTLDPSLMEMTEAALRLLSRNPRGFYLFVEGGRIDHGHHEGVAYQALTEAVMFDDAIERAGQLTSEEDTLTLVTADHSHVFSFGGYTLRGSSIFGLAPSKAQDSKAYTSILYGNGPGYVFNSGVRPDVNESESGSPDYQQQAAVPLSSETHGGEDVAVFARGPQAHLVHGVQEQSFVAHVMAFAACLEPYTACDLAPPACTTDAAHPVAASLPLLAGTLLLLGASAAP
bIAP inh: intestinal alkaline phosphatase (bovine) inhibition; inhibition, % at 20 µM; 190,000 tested, under 10 active; purified bovine IAP, CDP-star luminescence, 30 min;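 active means over 50% inhibition of intestinal alkaline phosphatase at 20 µM in the single-dose screen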
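Assay system – bovine IAP enzyme · Quantity – bovine IAP at 1/65,000,000 final dilution · Detection – CDP-star luminescence signal · Times – 30 min reaction at room temperature · Also added – CDP-star substrate at 30 µM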
mIAP block: blocks mouse intestinal alkaline phosphatase; inhibition, % at 10 µM; actives 0.2% (n = 330,000); AID 2806; purified mouse IAP, CDP-Star luminescence, 30 min;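 active means inhibition of at least 40% at 10 µM in the primary screen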;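 further: plate controls were DMSO with enzyme for no effect and no enzyme wells for full effect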
bIAP activator: intestinal alkaline phosphatase (bovine) activation; activation factor at 20 µM; actives 0.17% (n = 200,000); AID 1016; purified bovine IAP, CDP-star luminescence, 30 min; active compounds read high; fold of DMSO-control signal, blank-subtracted;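 active means activation factor of 2 or more at 20 µM, a signal rise over negative controls twice the positive control's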
hIAP activ: human IAP activation. AID 2524. P09923. activation factor at 10 µM. actives 0.16% (n = 330,000). purified human IAP, CDP-Star luminescence, 30 min; active compounds read high; 1 = vehicle-only enzyme, 0 = enzyme-free background;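 active means activation factor of the enzyme at least 2-fold when tested at 20 µM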
mIAP inh confirm: mouse IAP inhibition confirmation | inhibition, % at 10 µM | actives 4.7% (n = 11,000) | shares compounds with mIAP block | AID 434971 | purified mouse IAP, CDP-Star luminescence, 30 min;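 active means inhibition of at least 40% at 10 µM in either of the two replicates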;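 further: plate controls were DMSO wells with enzyme for no effect and buffer wells lacking enzyme for full effect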
Starred values were filed as active, the others as inactive; . = not tested or not shown. Hits are enriched below; roughly 0.72% of the tested compounds scored in any of these assays.

SMILES	mIAP activ	hIAP inh	bIAP inh	mIAP block	bIAP activator	hIAP activ	mIAP inh confirm
O=C(CN1C(=O)/C(=C\c2ccco2)SC1=S)Nc1ccc(O)cc1C(=O)O	0.3	-10	.	70*	.	1.1	81*
COCCNS(=O)(=O)c1ccc2c(c1)oc(=O)c1cc(S(=O)(=O)NCCOC)ccc12	1	-11	-2	0	1	1.1	.
C#CCOCCOCCOCCNc1nc(N2CCN(C(=O)CCCCCCCCCCNC(=O)[C@H](CO)n3cc(CCCSC)nn3)CC2)nc(N2CCN(C(=O)CCCCCCCCCCNC(=O)[C@H](CCCCN)n3cc(C[C@@H](C)CC)nn3)CC2)n1	2.3*	-21	.	-130	.	1.2	-183
O=C(CCN1C(=O)/C(=C/c2ccco2)SC1=S)Nc1ccc(O)cc1C(=O)O	0.31	-3	.	69*	.	1	78*
CN(CCO)c1ccc(C=NNc2ccc([N+](=O)[O-])cc2S(=O)(=O)Nc2ccccc2C(=O)O)cc1	0.54	2	.	46*	.	0.97	46*
CSc1nnc(-c2ccccc2)c(-c2ccccc2)n1	1	-19	.	-5	.	1.2	.
CC(=O)NCc1ccc(-c2csc(N)n2)s1	0.28	12	9	72*	0.9	0.88	77*
COc1ccc2c(C(=O)NCc3ccc4c(c3)OCO4)c(-c3ccc(S(C)(=O)=O)cc3)sc2c1	0.96	-1	.	4	.	1	.
OCCNc1ncnc2c1c(-c1ccccc1)c(-c1ccccc1)n2Cc1ccco1	1	17	-13	-1	1.1	0.83	.
Cc1ccc(C2C(C#N)=C(N)SC(N)=C2C#N)o1	0.56	7	6	44*	0.9	0.93	45*
COc1cc(CNc2ncnc3c2[nH]c2ccc(C)cc23)cc(OC)c1	3.1*	-69	.	-212	.	1.7	-197
O=C(Nc1ccc(-n2ccc(C(F)(F)F)n2)cc1)Nc1cccc(Cl)c1	2.8*	-2	.	-178	.	1	-92
O=C(Nc1ccccc1-c1ccccc1)NC1CC2CCCC(C1)N2Cc1ccc(F)cc1 (stereo unspecified)	5*	-85	-483	-405	5.8*	1.8	-270
C#CCOCCOCCOCCNc1nc(N2CCN(C(=O)CCCCCCCCCCNC(=O)[C@H](CCCCN)n3cc(CCCC(=O)O)nn3)CC2)nc(N2CCN(C(=O)CCCCCCCCCCNC(=O)[C@H](CCCN=C(N)N)n3cc(C[C@@H](C)CC)nn3)CC2)n1	2.2*	-2	.	-124	.	1	-167
C#CCOCCOCCOCCNc1nc(N2CCN(C(=O)Cn3cc(CCCN=C(N)N)nn3)CC2)nc(N2CCN(C(=O)[C@H]([C@@H](C)CC)n3cc(CCCCN)nn3)CC2)n1	1.1	8	.	-6	.	0.92	.
COc1ccc(CNC(=O)C2CCC(CNc3nc(=S)[nH]c4ccccc34)CC2)cc1 (stereo unspecified)	1.1	-12	-1	-10	1	1.1	.
CC1=C(C)C(=O)C(N2CCOCC2)=CC1=O	.	.	14	.	0.9	.	.
COc1cccc(NC(=O)NC2CCCCCCC2)c1	2.1*	-14	.	-105	.	1.1	-167
Nc1ccc(NC(=O)NC2CCCCC2)cc1[N+](=O)[O-]	0.95	8	-5	5	1.1	0.92	.
O=C(Cc1nc2ccccc2[nH]1)c1cccc([N+](=O)[O-])c1	0.88	3	.	12	.	0.97	.
Cc1cc(C)cc(NC(=O)Nc2ccc3c(c2)N(C)C(=O)CS3)c1	4*	-42	0	-298	1	1.4	-154
O=C(NN1C(=O)/C(=C/c2cccc(O)c2)SC1=S)c1ccccc1O	0.62	-63	.	38	.	1.6	.
O=C(NC(=S)N1CCCC(C(F)(F)F)C1)c1ccc(F)cc1 (stereo unspecified)	1	-11	.	-2	.	1.1	.
CCCCc1cc(=O)oc2cc(C)cc(OCC(=O)Nc3ccccn3)c12	0.93	17	.	7	.	0.83	.
Cc1cc(C(=O)C(C)OC(=O)c2ccc(NC(=O)CC#N)cc2)c(C)n1-c1ccc(OC(F)F)cc1 (stereo unspecified)	0.95	-3	.	5	.	1	.
SMILES	mIAP activ	hIAP inh	bIAP inh	mIAP block	bIAP activator	hIAP activ	mIAP inh confirm
Cc1cccnc1Nc1nc(-c2ccc(O)c(O)c2)cs1	0.46	8	44	54*	0.6	0.92	68*
COc1ccc(OC)c(NC(=O)CSCc2cnn(-c3ccccc3)c2-n2cccc2)c1	0.99	-6	5	1	0.9	1.1	.
Cc1c2cc(O)c(=O)cc-2oc2cc(O)c(O)cc12	0.27	25	.	73*	0.4	0.75	86*
CCN1C(=O)[C@H]2[C@@H](c3ccc(-c4ccc(F)cc4)c(OC)c3)N[C@@](CC(C)C)(C(=O)OC)[C@H]2C1=O	0.98	9	.	2	.	0.91	.
Cc1cc(C)cc(NC(=O)NCC2CCN(Cc3cc(C)ccc3C)CC2)c1	3.6*	-61	.	-256	.	1.6	-132
Oc1cc(O)c2c(c1)O[C@H](c1ccc(O)c(O)c1)[C@@H](O)C2	0.23	28	.	78*	.	0.72	78*
CC(NC(=S)Nc1ccc(S(=O)(=O)N2CCOCC2)cc1)C1CC2CCC1C2 (stereo unspecified)	4*	-45	-10	-302	1.1	1.5	-145
Cc1ccc(C(C)C)c(OCCNCc2ccccc2)c1	0.88	9	.	12	.	0.91	.
Cn1ncc2c(NNC(=O)c3ccc(O)cc3)ncnc21	0.7	-19	-33	30	1.3	1.2	.
O=C(COc1ccc(F)cc1)N1CCC(Cc2ccccc2)CC1	0.92	10	.	8	.	0.91	.
COC(=O)c1[nH]c2c(c1C)C(=O)CC(c1cc(OC)c(OC)c(OC)c1)C2 (stereo unspecified)	0.97	-4	.	2	.	1	.
CCOc1ccc(N2CSC3=C(C#N)C(c4ccco4)CC(=O)N3C2)cc1 (stereo unspecified)	0.26	-9	2	74*	1	1.1	81*
S=C(NCCc1ccccc1)NC1CCCCCC1	1.3	-1	49	-26	0.5	1	.
CCN1CCN(c2ccc(Cl)cc2NC(=O)c2ccc(-n3nc(C)cc3C)cc2)CC1	0.98	2	.	2	.	0.98	.
C#CCOCCOCCOCCNc1nc(N2CCN(C(=O)CCCCCCCCCCNC(=O)Cn3cc(C[C@@H](C)O)nn3)CC2)nc(N2CCN(C(=O)CCCCCCCCCCNC(=O)[C@H](CCCCN)n3cc(C[C@@H](C)CC)nn3)CC2)n1	2.7*	-9	.	-173	.	1.1	-176
Cc1ccc(NC(=O)N2CCCC2C(=O)NCC2CCCCC2)cc1 (stereo unspecified)	1	-6	.	-2	.	1.1	.
Cc1cccc(NC(=O)c2cc(-c3cc(C)c(C)cc3O)n[nH]2)c1	1	-78	.	-2	.	1.8	.
Cc1cc(/C=C2\SC(=S)NC2=O)c(C)n1-c1ccccc1	0.57	14	.	43*	.	0.86	48*
COc1ccc(N=C2NC(=O)/C(=C\c3ccco3)S2)cc1	0.6	1	-7	40*	1.1	0.99	59*
CCOC(=O)NNc1ccc2nonc2c1[N+](=O)[O-]	0.57	8	.	43*	.	0.92	44*
C=CCc1cccc2cc(C(=O)NNC(=O)CC#N)c(=O)oc12	0.55	-5	.	45*	.	1	55*
CCOc1ccc(NS(=O)(=O)c2ccc(C(=O)N3CC(C)OC(C)C3)cc2)cc1 (stereo unspecified)	1	-22	.	-2	.	1.2	.
